Laboratory results taken from ChEMBL document CHEMBL1156902, “Evaluation of 3,4-dihydroquinazoline-2(1H)-thiones as inhibitors of alpha-MSH-induced melanin production in melanoma B16 cells” (Bioorg Med Chem, 2010).
Calls of active or inactive are those of the source. The calls are words filed in the database; no cut-off is given here.

Legend:
B16 [1] = test: Inhibition of alpha-MSH-induced melanin production in mouse B16 cells at 10 uM after 72 hrs; format: functional; conditions: B16, 72 h
B16 [2] = test: Inhibition of alpha-MSH-induced melanin production in mouse B16 cells after 72 hrs; format: functional, cell-based; conditions: B16, 72 h
Procedure, shortened: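 B16 cells were seeded at 2.5 × 10³ per well and held 24 h at 37 °C in 5% CO₂. They were then stimulated with α-MSH for 72 h plus sample (10 nM in methods; 100 nM in results text). Cells were lysed in 1 N NaOH–10% DMSO at 80 °C. Melanin was read at A405 against a synthetic melanin standard, as the mean of 3–5 independent experiments.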

B16 [3] = test: Cytotoxicity against mouse B16 cells assessed as viability at 1 to 30 uM after 72 hrs by MTT assay in presence of alphaMSH; format: cell-based; conditions: b16, 72 h
Procedure, shortened: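 B16 cells were exposed to test compound for 72 h with α-MSH (10 nM). They were then given MTT for 2 h, and the formazan was dissolved in 100% DMSO. Viability was read as optical density at 590 nm.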

[4] = molecular target: T1, Tyrosinase (Mus musculus) (UniProt P11344); test: Inhibition of mouse tyrosinase in 48 hrs alpha-MSH-induced mouse B16 cells at 0.3 to 10 uM; format: cell-based
T1 sequence (whole entry): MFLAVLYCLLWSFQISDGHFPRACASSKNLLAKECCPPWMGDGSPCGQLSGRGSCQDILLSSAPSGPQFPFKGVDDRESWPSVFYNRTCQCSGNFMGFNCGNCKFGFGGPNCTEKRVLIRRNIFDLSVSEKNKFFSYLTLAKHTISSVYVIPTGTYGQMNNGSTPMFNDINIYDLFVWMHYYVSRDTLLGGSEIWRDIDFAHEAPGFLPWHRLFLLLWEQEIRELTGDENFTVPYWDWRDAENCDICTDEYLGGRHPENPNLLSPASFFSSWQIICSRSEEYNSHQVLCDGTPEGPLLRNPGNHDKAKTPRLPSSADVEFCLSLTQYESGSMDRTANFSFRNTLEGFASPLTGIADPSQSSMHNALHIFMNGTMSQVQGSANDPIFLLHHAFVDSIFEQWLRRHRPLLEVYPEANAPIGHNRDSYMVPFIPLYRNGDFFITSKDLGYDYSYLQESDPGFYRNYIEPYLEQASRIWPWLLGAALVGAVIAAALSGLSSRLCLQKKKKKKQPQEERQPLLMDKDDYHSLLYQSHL

[5] = molecular target: T1, Tyrosinase (Mus musculus); test: Inhibition of mouse tyrosinase in 48 hrs alpha-MSH-induced mouse B16 cells by Western blot analysis; format: cell-based
Procedure, shortened: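 B16 cells were stimulated with α-MSH for 48 h plus compound, then lysed in Tris/NaCl/SDS/NP-40 buffer with protease inhibitors at pH 7.4. Equal protein was run on SDS-PAGE, blotted to PVDF and blocked with milk or BSA. Anti-tyrosinase (1:1000) was applied overnight at 4 °C, with GAPDH (1:5000) as internal control. Detection used an HRP secondary and ECL.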

B16 [6] = test: Inhibition of alpha-MSH-induced melanin production in mouse B16 cells at 100 uM after 72 hrs; format: functional; conditions: B16, 72 h

IC50 (B16 [2])	Compound	inhibition at 10 µM (B16 [1])	also measured
> 10 µM	Cc1ccc2c(c1)CN(CCc1ccc(C(C)C)cc1)C(=O)N2	6%	–
> 10 µM	O=C1Nc2ccc(Cl)cc2CN1CCc1ccc(Cl)cc1	7%	–
> 10 µM	O=C1Nc2ccc(Cl)cc2CN1CCc1ccccc1	18%	–
4.3 µM	Cc1ccc2c(c1)CN(CCc1ccc(Cl)cc1)C(=S)N2	> 100%	–
2.8 µM	S=C1Nc2ccc(Cl)cc2CN1CCc1ccccc1	> 100%	–
2.4 µM	Cc1ccc2c(c1)CN(CCc1cccc3ccccc13)C(=S)N2	> 100%	–
180 µM	OC[C@H]1O[C@@H](Oc2ccc(O)cc2)[C@H](O)[C@@H](O)[C@@H]1O [ARBUTIN]	–	–
2.7 µM	Cc1ccc(CCN2Cc3cc(C)ccc3NC2=S)cc1	> 100%	–
9.8 µM	Cc1cccc2c1CN(CCc1ccccc1)C(=O)N2	18%	–
5.5 µM	Cc1ccc(CCN2Cc3cc(Cl)ccc3NC2=S)cc1	> 100%	–
0.5 µM	Cc1ccc2c(c1)CN(CCc1ccc(C(C)C)cc1)C(=S)N2	> 100%	–
> 10 µM	Cc1ccc2c(c1)CN(CCc1ccc(Cl)cc1)C(=O)N2	15%	–
0.8 µM	Cc1ccc2c(c1)NC(=S)N(CCc1ccccc1)C2	> 100%	–
1.1 µM	Cc1cccc2c1CN(CCc1ccccc1)C(=S)N2	> 100%	–
0.5 µM	Cc1ccc2c(c1)CN(CCc1ccc(Cl)cc1Cl)C(=S)N2	> 100%	Activity (B16 [3]): Non-toxic; inhibition [4]: inactive; inhibition [5]: Dose-dependent effect
0.8 µM	Cc1ccc2c(c1)CN(CCc1ccccc1)C(=S)N2	> 100%	–
–	NC(=O)Nc1ccccc1	–	inhibition at 100 µM (B16 [6]): 0%
> 10 µM	Cc1ccc2c(c1)CN(CCc1ccccc1)C(=O)N2	16%	–
> 10 µM	Cc1ccc(CCN2Cc3cc(Cl)ccc3NC2=O)cc1	6%	–
> 10 µM	Cc1ccc2c(c1)CN(CCc1ccc(Cl)cc1Cl)C(=O)N2	11%	–
> 10 µM	Cc1ccc(CCN2Cc3cc(C)ccc3NC2=O)cc1	10%	–
> 10 µM	Cc1ccc2c(c1)NC(=O)N(CCc1ccccc1)C2	24%	–
> 10 µM	Cc1ccc2c(c1)CN(CCc1cccc3ccccc13)C(=O)N2	5%	–
1.6 µM	S=C1Nc2ccc(Cl)cc2CN1CCc1ccc(Cl)cc1	> 100%	–

Compound	IC50 (B16 [2])	inhibition at 10 µM (B16 [1])	also measured
O=c1cc(CO)occ1O [KOJIC ACID]	70 µM	–	–
